Source: ChEMBL document CHEMBL3098129, “Preparation and evaluation of deconstruction analogues of 7-deoxykalafungin as AKT kinase inhibitors” (Bioorg Med Chem Lett, 2014)

Columns and labels:
[1] = molecular target: cAMP-dependent protein kinase catalytic subunit alpha (Homo sapiens, UniProt P17612); experiment: Inhibition of PKAalpha (unknown origin) using serine/threonine 01 peptide as substrate after 1 hr by FRET based Z'-LYTE assay
Procedure, shortened: (§1)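 Run with a commercial Z'-LYTE kit, a FRET read-out of the kinase phosphorylating a peptide substrate. It detects functional inhibition of kinase activity regardless of mechanism.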

[2] = molecular target: RAC-alpha serine/threonine-protein kinase (Homo sapiens, UniProt P31749); experiment: Inhibition of recombinant AKT1 (unknown origin) using serine/threonine 06 peptide as substrate after 1 hr by FRET based Z'-LYTE assay; procedure, shortened: as §1
Chain of RAC-alpha serine/threonine-protein kinase (P31749 whole entry): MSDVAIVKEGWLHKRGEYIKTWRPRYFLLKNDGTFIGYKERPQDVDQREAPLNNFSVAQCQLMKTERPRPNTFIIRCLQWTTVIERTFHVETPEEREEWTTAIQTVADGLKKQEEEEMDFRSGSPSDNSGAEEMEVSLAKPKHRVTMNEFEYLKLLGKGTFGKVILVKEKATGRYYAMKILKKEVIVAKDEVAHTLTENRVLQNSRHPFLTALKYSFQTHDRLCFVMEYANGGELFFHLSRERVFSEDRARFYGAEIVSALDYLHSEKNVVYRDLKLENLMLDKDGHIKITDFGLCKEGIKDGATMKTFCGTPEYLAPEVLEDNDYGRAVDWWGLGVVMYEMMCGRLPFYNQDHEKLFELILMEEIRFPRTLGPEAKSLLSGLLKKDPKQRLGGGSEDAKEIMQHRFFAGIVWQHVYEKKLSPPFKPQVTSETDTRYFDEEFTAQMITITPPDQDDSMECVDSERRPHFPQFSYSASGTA

Row | IC50 [1] [µM] | IC50 [2] [µM] | SMILES
1 | 0.43 | 2.94 | O=C1C[C@@H](O)[C@@H](C2=CC(=O)c3ccccc3C2=O)O1
2 | > 100 | 50 | COC/C=C/C(=O)c1ccccc1
3 | > 100 | 13.7 | COC(=O)CC/C=C/C(=O)c1ccccc1
4 | > 100 | 0.28 | C[C@H]1O[C@@H]2CC(=O)O[C@@H]2C2=C1C(=O)c1ccccc1C2=O

Row | SMILES | IC50 [1] [µM] | IC50 [2] [µM]
5 | C=CC(=O)c1ccccc1 | > 100 | 12.3
